Measurements reported in ChEMBL document CHEMBL4020718, “Trifluoromethyl arylamides with antileukemia effect and intracellular inhibitory activity over serine/arginine-rich protein kinases (SRPKs)” (Eur J Med Chem, 2017).
pIC50: −log10 of the molar value. Active and inactive are the calls of the source. The calls are words filed in the database; no cut-off is given here.

Assays:
Jurkat = assay: Cytotoxicity against human Jurkat cells assessed as reduction in cell viability up to 200 uM after 48 hrs by MTT assay; assay type: functional, cell-based; settings: for IC50: jurkat; for pIC50: Homo sapiens, Jurkat, 48 h, read-out: IC50
Summary of the method: (§1)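 Cells (7x10^4/well) in RPMI-1640 with 10% FBS, 37 °C, 5% CO2; exposed to compound dilutions 0–200 µM (medium with 10% FBS, 0.4% DMSO) for 48 h. MTT added, 3 h at 37 °C, formazan dissolved in DMSO, absorbance 540 nm. IC50 from concentration–response; means ± standard deviation of three independent experiments.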

NALM-6 [1] = assay: Cytotoxicity against human NALM6 cells assessed as reduction in cell viability up to 200 uM after 48 hrs by MTT assay; assay type: functional, cell-based; settings: for IC50: nalm-6; for pIC50: Homo sapiens, NALM-6, 48 h, read-out: IC50; summary of the method: as §1
HL-60 [2] = assay: Cytotoxicity against human HL60 cells assessed as reduction in cell viability up to 200 uM after 48 hrs by MTT assay; assay type: functional, cell-based; settings: for IC50: hl-60; for pIC50: Homo sapiens, HL-60, 48 h, read-out: IC50; summary of the method: as §1
Homo sapiens [3] = species on record: Homo sapiens; assay: Inhibition of SRPK in human NALM6 cell lysates assessed as reduction in phospho-SR epitopes signal at 20 uM after 24 hrs by Western blot analysis
Summary of the method: (§2)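 Nalm6 treated 24 h at 20 µM (DMSO vehicle control), lysed at 2x10^7 cells/mL in PBS with 1% NP40, 1 mM EDTA, 150 mM NaCl, 10 mM Tris pH 7.4 plus protease/phosphatase inhibitors; on ice 10 min, sonicated, spun 15000 xg; SDS-PAGE, PVDF, milk block overnight, primary and secondary antibody 2 h each; representative of three.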

Homo sapiens [4] = species on record: Homo sapiens; assay: Inhibition of SRPK in human NALM6 cells assessed as decrease in VEGF mRNA expression level at 20 uM after 24 hrs by qRT-PCR analysis; assay type: cell-based
Summary of the method: (§3)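 Nalm6 given 20 µM for 24 h with 0.4% DMSO control; mRNA isolated with Tri Reagent, quantified spectrophotometrically, integrity checked on 1% agarose, then RT-PCR for target transcripts; one representative of three experiments.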

Homo sapiens [5] = species on record: Homo sapiens; assay: Inhibition of SRPK in human NALM6 cells assessed as decrease in MAP2K1 mRNA expression level at 20 uM after 24 hrs by qRT-PCR analysis; assay type: cell-based; summary of the method: as §3
Homo sapiens [6] = species on record: Homo sapiens; assay: Inhibition of SRPK in human NALM6 cells assessed as decrease in RON mRNA expression level at 20 uM after 24 hrs by qRT-PCR analysis; assay type: cell-based; summary of the method: as §3
Homo sapiens [7] = species on record: Homo sapiens; assay: Inhibition of SRPK in human NALM6 cells assessed as decrease in MAP2K2 mRNA expression level at 20 uM after 24 hrs by qRT-PCR analysis; assay type: cell-based; summary of the method: as §3
NALM-6 [8] = assay: Induction of apoptosis in human NALM6 cells assessed as early apoptotic cells at 20 uM after 12 hrs by Annexin-V/FITC propidium iodide staining based flow cytometric analysis (reference value: 7.40%); assay type: functional
NALM-6 [9] = assay: Cytotoxicity against human NALM6 cells assessed as cell growth inhibition at 20 uM after 96 hrs by trypan blue dye exclusion assay relative to control; assay type: functional; settings: NALM-6, 96 h, read-out: GI
Summary of the method: (§4)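 Nalm6 at 1x10^4 or HL60 at 1.5x10^4 cells per well exposed to 20 µM; DMSO (0.4% v/v) as control. Viable cells counted by trypan blue exclusion on a hemocytometer at 0, 24, 48, 72 and 96 h; growth inhibition relative to control.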

NALM-6 [10] = assay: Effect on SRPK2 expression level in human NALM6 cells at 20 uM after 24 hrs by Western blot analysis; assay type: functional, cell-based; summary of the method: as §2
NALM-6 [11] = assay: Induction of apoptosis in human NALM6 cells assessed as necrotic cells at 20 uM after 12 hrs by Annexin-V/FITC propidium iodide staining based flow cytometric analysis (reference value: 0.04%); assay type: functional
PBMC = assay: Cytotoxicity against PHA-stimulated human PBMC assessed as reduction in cell viability at 25 uM after 48 hrs by MTT assay; assay type: cell-based
Summary of the method: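 Primary peripheral blood mononuclear cells seeded 1x10^5/well in complete RPMI; treated with 25 µM for 48 h. Viability by MTT (3 h, 37 °C, DMSO solubilization, 540 nm), vehicle taken as 100% viability; triplicate experiments, means ± standard deviation.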

NALM-6 [12] = assay: Induction of apoptosis in human NALM6 cells assessed as late apoptotic cells at 20 uM after 12 hrs by Annexin-V/FITC propidium iodide staining based flow cytometric analysis (reference value: 0.45%); assay type: functional
NALM-6 [13] = assay: Synergistic cytotoxicity against human NALM6 cells assessed as reduction in cell viability by measuring combination index at 8.9 uM after 48 hrs in presence of 0.5 nM vincristine by MTT assay; assay type: functional
NALM-6 [14] = assay: Induction of apoptosis in human NALM6 cells assessed as viable cells at 20 uM after 24 hrs by Annexin-V/FITC propidium iodide staining based flow cytometric analysis (reference value: 90.10%); assay type: functional; settings: NALM-6, 24 h, read-out: Activity
NALM-6 [15] = assay: Synergistic cytotoxicity against human NALM6 cells assessed as reduction in cell viability by measuring combination index at 17.9 uM after 48 hrs in presence of 1 nM vincristine by MTT assay; assay type: functional
HL-60 [16] = assay: Cytotoxicity against human HL60 cells assessed as cell growth inhibition at 20 uM after 96 hrs by trypan blue dye exclusion assay relative to control; assay type: functional; settings: HL-60, 96 h, read-out: GI; summary of the method: as §4
NALM-6 [17] = assay: Induction of autophagy in human NALM6 cells at 20 uM after 24 hrs by acridin orange staining based fluorescence microscopy; assay type: functional, cell-based
Summary of the method: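 Nalm6 (7x10^4/well) exposed 24 h to 20 µM or 0.4% DMSO, washed in PBS, stained with 1 µM acridine orange at 37 °C for 15 min, washed, resuspended in PBS; autophagosomes (red fluorescence) viewed by fluorescence microscopy; three experiments.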

NALM-6 [18] = assay: Induction of apoptosis in human NALM6 cells assessed as early apoptotic cells at 20 uM after 24 hrs by Annexin-V/FITC propidium iodide staining based flow cytometric analysis (reference value: 8.22%); assay type: functional
NALM-6 [19] = assay: Effect on actin expression level in human NALM6 cells at 20 uM after 24 hrs by Western blot analysis; assay type: ADME, cell-based; settings: nalm-6, 24 h; summary of the method: as §2
NALM-6 [20] = assay: Induction of apoptosis in human NALM6 cells assessed as necrotic cells at 20 uM after 24 hrs by Annexin-V/FITC propidium iodide staining based flow cytometric analysis (reference value: 0%); assay type: functional
NALM-6 [21] = assay: Antiproliferative activity against human NALM6 cells at 20 uM by trypan blue dye exclusion assay; assay type: functional, cell-based; settings: TDE = time-dependent effect; summary of the method: as §4
NALM-6 [22] = assay: Induction of apoptosis in human NALM6 cells assessed as viable cells at 20 uM after 12 hrs by Annexin-V/FITC propidium iodide staining based flow cytometric analysis (reference value: 92.11%); assay type: functional; settings: NALM-6, 12 h, read-out: Activity
HL-60 [23] = assay: Antiproliferative activity against human HL60 cells at 20 uM by trypan blue dye exclusion assay; assay type: functional, cell-based; settings: TDE = time-dependent effect; summary of the method: as §4
NALM-6 [24] = assay: Induction of apoptosis in human NALM6 cells assessed as late apoptotic cells at 20 uM after 24 hrs by Annexin-V/FITC propidium iodide staining based flow cytometric analysis (reference value: 1.68%); assay type: functional
NALM-6 [25] = assay: Effect on SRPK1 expression level in human NALM6 cells at 20 uM after 24 hrs by Western blot analysis; assay type: functional, cell-based; summary of the method: as §2
NALM-6 [26] = assay: Effect on actin expression level in human NALM6 cells at 20 uM after 24 hrs by qRT-PCR analysis; assay type: ADME, cell-based; settings: nalm-6, 24 h

O=C(Nc1cc(C(F)(F)F)ccc1N1CCCC1)c1ccncc1
IC50 (Jurkat): Not Active
IC50 (NALM-6 [1]): Not Active
IC50 (HL-60 [2]): Not Active

O=C(Nc1cc(C(F)(F)F)ccc1N1CCCC1)c1ccccc1
IC50 (Jurkat): Not Active
IC50 (NALM-6 [1]): Not Active
IC50 (HL-60 [2]): Not Active

O=C(Nc1cc(C(F)(F)F)ccc1N1CCOCC1)c1ccccc1
IC50 (Jurkat): Not Active
IC50 (NALM-6 [1]): Not Active
IC50 (HL-60 [2]): Not Active

O=C(Nc1cc(C(F)(F)F)ccc1N1CCCCC1)c1ccccc1
IC50 (Jurkat): Not Active
IC50 (NALM-6 [1]): Not Active
IC50 (HL-60 [2]): Not Active

O=C(Nc1cc(C(F)(F)F)ccc1N1CCCCC1)c1cccnc1Cl
IC50 (Jurkat): Not Active
IC50 (NALM-6 [1]): Not Active
IC50 (HL-60 [2]): Not Active

CCN(CC)c1ccc(C(F)(F)F)cc1NC(=O)c1ccncc1
IC50 (Jurkat): Not Active
pIC50 (NALM-6 [1]): 4.20
pIC50 (HL-60 [2]): 4.05

O=C(Nc1cc(C(F)(F)F)ccc1NC1CCCCC1)c1ccccc1
IC50 (Jurkat): Not Active
IC50 (NALM-6 [1]): Not Active
pIC50 (HL-60 [2]): 4.46

O=C(Nc1cc(C(F)(F)F)ccc1N1CCCCC1)c1cccnc1
IC50 (Jurkat): Not Active
IC50 (NALM-6 [1]): Not Active
IC50 (HL-60 [2]): Not Active

O=C(Nc1cc(C(F)(F)F)ccc1N1CCCCC1)c1ccncc1
pIC50 (Jurkat): 4.12
inhibition (Homo sapiens [3]): Active
pIC50 (NALM-6 [1]): 4.15
inhibition (Homo sapiens [4]): inactive
inhibition (Homo sapiens [5]): inactive
inhibition (Homo sapiens [6]): inactive
pIC50 (HL-60 [2]): 4.42
inhibition (Homo sapiens [7]): inactive

O=C(Nc1cc(C(F)(F)F)ccc1NC1CCCCC1)c1ccncc1
pIC50 (Jurkat): 4.09
pIC50 (NALM-6 [1]): 4.23
pIC50 (HL-60 [2]): 4.23

CCN(CC)c1ccc(C(F)(F)F)cc1NC(=O)c1cccnc1
IC50 (Jurkat): Not Active
pIC50 (NALM-6 [1]): 4.20
pIC50 (HL-60 [2]): 4.15

O=C(Nc1cc(C(F)(F)F)ccc1NC1CCCCC1)c1cccnc1
IC50 (Jurkat): Not Active
pIC50 (NALM-6 [1]): 4.28
pIC50 (HL-60 [2]): 4.32

O=C(Nc1cc(C(F)(F)F)ccc1N1CCOCC1)c1cccnc1Cl
IC50 (Jurkat): Not Active
IC50 (NALM-6 [1]): Not Active
IC50 (HL-60 [2]): Not Active

O=C(Nc1cc(C(F)(F)F)ccc1Nc1ccc(Br)cc1)c1ccncc1
IC50 (Jurkat): Not Active
pIC50 (NALM-6 [1]): 4.28
IC50 (HL-60 [2]): Not Active

O=C(Nc1cc(C(F)(F)F)ccc1N1CCCC1)c1cccnc1Cl
IC50 (Jurkat): Not Active
IC50 (NALM-6 [1]): Not Active
IC50 (HL-60 [2]): Not Active

O=C(Nc1cc(C(F)(F)F)ccc1N1CCCC1)c1cccnc1
IC50 (Jurkat): Not Active
IC50 (NALM-6 [1]): Not Active
IC50 (HL-60 [2]): Not Active

O=C(Nc1cc(C(F)(F)F)ccc1N1CCOCC1)c1ccncc1
IC50 (Jurkat): Not Active
IC50 (NALM-6 [1]): Not Active
IC50 (HL-60 [2]): Not Active

O=C(Nc1cc(C(F)(F)F)ccc1Nc1ccc(Br)cc1)c1cccnc1Cl
pIC50 (Jurkat): 4.69
Activity (NALM-6 [8]): 11.7%
pIC50 (NALM-6 [1]): 4.45
inhibition of growth at 20 µM (NALM-6 [9]): 37%
Activity (NALM-6 [10]): inactive
Activity (NALM-6 [11]): 0%
Activity (PBMC): Toxic
Activity (NALM-6 [12]): 0.52%
CI (NALM-6 [13]): 0.57
viability at 20 µM (NALM-6 [14]): 86.8%
pIC50 (HL-60 [2]): 4.85
CI (NALM-6 [15]): 1.02
inhibition of growth at 20 µM (HL-60 [16]): 33%
Activity (NALM-6 [17]): Active
Activity (NALM-6 [18]): 11.91%
Activity (NALM-6 [19]): Non-Toxic
Activity (NALM-6 [20]): 0.07%
Activity (NALM-6 [21]): Tde
viability at 20 µM (NALM-6 [22]): 87.9%
Activity (HL-60 [23]): Tde
Activity (NALM-6 [24]): 1.16%
Activity (NALM-6 [25]): inactive
Activity (NALM-6 [26]): Non-Toxic

CCN(CC)c1ccc(C(F)(F)F)cc1NC(=O)c1ccccc1
IC50 (Jurkat): Not Active
IC50 (NALM-6 [1]): Not Active
IC50 (HL-60 [2]): Not Active

CCN(CC)c1ccc(C(F)(F)F)cc1NC(=O)c1cccnc1Cl
pIC50 (Jurkat): 4.05
IC50 (NALM-6 [1]): Not Active
pIC50 (HL-60 [2]): 4.08

O=C(Nc1cc(C(F)(F)F)ccc1N1CCOCC1)c1cccnc1
IC50 (Jurkat): Not Active
IC50 (NALM-6 [1]): Not Active
IC50 (HL-60 [2]): Not Active
